Source: ChEMBL document CHEMBL3272173, “Synthesis and biological activity of peptide antagonists of luliberin (luteinizing hormone-releasing hormone)” (J Med Chem, 1979)
Several values for one entry are separate records, joined by “and”; a condition that tells them apart may be missing. Identical values can stand only once. One block for each compound: values may come before it.

Columns and labels:
Rattus norvegicus [1] = experiment: Antiovulatory activity in sc dosed CD rat assessed as blockade of ovulation administered as six doses at 1200, 1230, 1300, 1350, 1400 and 1450 hrs during proestrus stage measured during estrus stage by dissecting microscopic analysis; assay type: functional
Outline: (§1)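 Cycling Charles River CD rats were given six subcutaneous injections of analogue in 0.1 mL propylene glycol on the afternoon of proestrus, and controls received vehicle alone. Rats were killed the next morning (estrus). Ovulating animals were scored and ova in the oviducts were counted under a dissecting microscope.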

[2] = target: T1, Gonadotropin-releasing hormone receptor (Rattus norvegicus) (UniProt P30969); experiment: In vitro antagonist activity at GNRHR in CD rat anterior pituitary gland assessed as inhibition of LH-RH-stimulated LH release at compound to LH-RH molar ratio of 500 after 4 hrs by radioimmunoassay; details: concentration not given here
T1 sequence (whole entry): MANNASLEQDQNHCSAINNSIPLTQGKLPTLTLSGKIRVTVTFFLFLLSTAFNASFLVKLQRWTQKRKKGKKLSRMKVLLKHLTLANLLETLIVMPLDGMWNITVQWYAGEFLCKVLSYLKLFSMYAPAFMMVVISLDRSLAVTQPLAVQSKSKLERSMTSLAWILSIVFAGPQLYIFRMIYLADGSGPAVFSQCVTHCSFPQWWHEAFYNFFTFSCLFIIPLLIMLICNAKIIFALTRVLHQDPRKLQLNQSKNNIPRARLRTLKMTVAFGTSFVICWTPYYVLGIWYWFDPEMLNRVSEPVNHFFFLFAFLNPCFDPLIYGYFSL
Outline: (§2)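 Anterior pituitaries from diestrus CD rats (200-250 g) were dissociated enzymatically (collagenase, hyaluronidase, then Viokase). Cells were cultured 4 days at 1.67 × 10^5 cells/mL in DME with 10% horse serum and 2.5% fetal calf serum, then washed serum-free. Duplicate cultures received LH-RH (2-5 × 10^-10 M) with a single analogue concentration in serum-free DME for 4 h at 37 °C. LH in the medium was measured by RIA and reported as % inhibition of LH-RH-stimulated release.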

Rattus norvegicus [3] = experiment: Antiovulatory activity in CD rat assessed as blockade of ovulation at 0.3 mg, sc administered as six doses at 1200, 1230, 1300, 1350, 1400 and 1450 hrs during proestrus stage measured during estrus stage by dissecting microscopic analysis; assay type: functional; outline: as §1
[4] = target: T1, Gonadotropin-releasing hormone receptor (Rattus norvegicus); experiment: In vitro antagonist activity at GNRHR in CD rat anterior pituitary gland assessed as ratio of molar concentration of compound to LH-RH for inhibition of LH-RH-stimulated LH release after 4 hrs by radioimmunoassay
Outline: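 Monolayers were cultured 4 days from dissociated anterior pituitary cells of diestrus CD rats. They were exposed in duplicate to LH-RH (2-5 × 10^-10 M) plus multiple analogue concentrations in serum-free DME for 4 h at 37 °C. LH in the medium was measured by radioimmunoassay. The ED50 molar ratio is the analogue:LH-RH molar ratio giving 50% inhibition of LH-RH-stimulated LH release.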

[5] = target: T1, Gonadotropin-releasing hormone receptor (Rattus norvegicus); experiment: In vitro antagonist activity at GNRHR in CD rat anterior pituitary gland assessed as inhibition of LH-RH-stimulated LH release at compound to LH-RH molar ratio of 100 after 4 hrs by radioimmunoassay; details: concentration not given here; outline: as §2
[6] = target: T1, Gonadotropin-releasing hormone receptor (Rattus norvegicus); experiment: In vitro antagonist activity at GNRHR in CD rat anterior pituitary gland assessed as inhibition of LH-RH-stimulated LH release at compound to LH-RH molar ratio of 40 after 4 hrs by radioimmunoassay; details: concentration not given here; outline: as §2
[7] = target: T1, Gonadotropin-releasing hormone receptor (Rattus norvegicus); experiment: In vitro antagonist activity at GNRHR in CD rat anterior pituitary gland assessed as inhibition of LH-RH-stimulated LH release at compound to LH-RH molar ratio of 5 after 4 hrs by radioimmunoassay; details: concentration not given here; outline: as §2
[8] = target: T1, Gonadotropin-releasing hormone receptor (Rattus norvegicus); experiment: In vitro antagonist activity at GNRHR in CD rat anterior pituitary gland assessed as inhibition of LH-RH-stimulated LH release at compound to LH-RH molar ratio of 28 after 4 hrs by radioimmunoassay; details: concentration not given here; outline: as §2
[9] = Solubility of the compound in 0.9% sodium chloride; assay type: physicochemical
Rattus norvegicus [10] = experiment: Antiovulatory activity in CD rat assessed as blockade of ovulation at 0.1 mg, sc administered as six doses at 1200, 1230, 1300, 1350, 1400 and 1450 hrs during proestrus stage measured during estrus stage by dissecting microscopic analysis; assay type: functional; outline: as §1
[11] = Solubility of the compound in water; assay type: physicochemical
Rattus norvegicus [12] = experiment: Antiovulatory activity in CD rat assessed as blockade of ovulation at 10 mg, sc administered as six doses at 1200, 1230, 1300, 1350, 1400 and 1450 hrs during proestrus stage measured during estrus stage by dissecting microscopic analysis; assay type: functional; outline: as §1
[13] = target: T1, Gonadotropin-releasing hormone receptor (Rattus norvegicus); experiment: In vitro antagonist activity at GNRHR in CD rat anterior pituitary gland assessed as inhibition of LH-RH-stimulated LH release at compound to LH-RH molar ratio of 20 after 4 hrs by radioimmunoassay; details: concentration not given here; outline: as §2
[14] = target: T1, Gonadotropin-releasing hormone receptor (Rattus norvegicus); experiment: In vitro antagonist activity at GNRHR in CD rat anterior pituitary gland assessed as inhibition of LH-RH-stimulated LH release at compound to LH-RH molar ratio of 1.7 after 4 hrs by radioimmunoassay; details: concentration not given here; outline: as §2

inhibition [2]: 98%
ED50 [4]: 76 molar ratio
SMILES: CC(C)C[C@H](NC(=O)[C@@H](Cc1ccccc1)NC(=O)[C@H](Cc1ccc(O)cc1)NC(=O)[C@H](CO)NC(=O)[C@H](Cc1c[nH]c2ccccc12)NC(=O)[C@@H](Cc1ccccc1)NC(=O)[C@@H]1CCC(=O)N1)C(=O)N[C@@H](CCCNC(=N)N)C(=O)N1CCC[C@H]1C(=O)NCC(N)=O.Cl
ED50 (Rattus norvegicus [1]): 0.1 mg
inhibition (INH) (Rattus norvegicus [3]): 100%

inhibition [5]: 70%
inhibition [6]: 70%
ED50 [4]: 12.8 molar ratio and 7.7 molar ratio
SMILES: CCNC(=O)[C@@H]1CCCN1C(=O)[C@H](CCCNC(=N)N)NC(=O)[C@H](CC(C)C)NC(=O)[C@@H](Cc1ccccc1)NC(=O)[C@H](Cc1ccc(O)cc1)NC(=O)[C@H](CO)NC(=O)[C@H](Cc1c[nH]c2ccccc12)NC(=O)[C@H](CCC(N)=O)NC(=O)OCc1ccccc1

inhibition [7]: 77%
inhibition [8]: 82%
SMILES: CCNC(=O)[C@@H]1CCCN1C(=O)[C@H](CCCNC(=N)N)NC(=O)[C@H](CC(C)C)NC(=O)[C@H](NC(=O)[C@H](Cc1ccc(O)cc1)NC(=O)[C@H](CO)NC(=O)[C@H](Cc1c[nH]c2ccccc12)NC(=O)[C@H](CCC(N)=O)NC(=O)OCc1ccccc1)[C@@H](O)c1ccccc1

solubility [9]: 16 µg/mL
solubility [11]: 3000 µg/mL
SMILES: CC(=O)O.CC(C)C[C@H](NC(=O)[C@@H](Cc1c[nH]c2ccccc12)NC(=O)[C@H](Cc1ccc(O)cc1)NC(=O)[C@H](CO)NC(=O)[C@H](Cc1c[nH]c2ccccc12)NC(=O)[C@H](COCc1ccccc1)NC(=O)OC(C)(C)C)C(=O)N[C@@H](CCCNC(=N)N)C(=O)N1CCC[C@H]1C(=O)NCC(N)=O
inhibition (INH) (Rattus norvegicus [10]): 100%
ED50 (Rattus norvegicus [1]): 0.05 mg

SMILES: CCNC(=O)[C@@H]1CCCN1C(=O)[C@H](CCCNC(=N)N)NC(=O)[C@H](CC(C)C)NC(=O)[C@@H](Cc1ccccc1)NC(=O)[C@H](Cc1ccc(O)cc1)NC(=O)[C@H](CO)NC(=O)[C@H](Cc1c[nH]c2ccccc12)NC(=O)[C@H](CCC(N)=O)NC(=O)OCc1ccccc1.Cl
inhibition (INH) (Rattus norvegicus [12]): 0%
ED50 (Rattus norvegicus [1]): >10 mg

inhibition [13]: 71%
inhibition [14]: 64%
ED50 [4]: 1.3 molar ratio and 2 molar ratio
SMILES: CC(C)C[C@H](NC(=O)[C@@H](Cc1c[nH]c2ccccc12)NC(=O)[C@H](Cc1ccc(O)cc1)NC(=O)[C@H](CO)NC(=O)[C@H](Cc1c[nH]c2ccccc12)NC(=O)[C@H](COCc1ccccc1)NC(=O)OC(C)(C)C)C(=O)N[C@@H](CCCNC(=N)N)C(=O)N1CCC[C@H]1C(=O)NCC(N)=O
